Data from paper PMC4166031 (Bioconjugate Chemistry, 2014).

Tests used:
[1] = SPECT/CT quantification of tumor uptake, MDA-MB-231 breast tumor model; type: in vivo, athymic nude mice; conditions: athymic nude, mouse, iv, 37 MBq, total radioactivity
How it was run: (§1)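 Mice bearing U87MG glioma and MDA-MB-231 breast xenografts (4 weeks post-inoculation) got ~37 MBq 99mTc radiotracer (not HPLC-purified) in 0.1 mL saline by tail vein, under ~2.0% isoflurane. Multi-pinhole SPECT (75 projections over 30 min per frame, 2 frames), then CT at 45 kV, 500 μA. Tumors delineated on CT/SPECT; activity taken from a γ-counter-calibrated source standard curve, as %ID/cm3.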

[2] = Solution stability in the kit matrix by radio-HPLC; type: physicochemical; conditions: kit matrix (TPPTS, tricine, mannitol, succinate buffer); monitored by radio-HPLC for 6 h
[3] = Biodistribution in athymic nude mice bearing U87MG glioma xenografts; type: in vivo; conditions: female, athymic nu/nu, mouse, iv, total radioactivity
[4] = tested on: U87MG glioma xenografts; test: SPECT/CT quantification of tumor uptake, U87MG glioma model; type: in vivo, athymic nude mice; conditions: ~37 MBq i.v., SPECT/CT at 60 min p.i.
How it was run: as §1

[5] = tested on: U87MG human glioma xenografts; test: Biodistribution in athymic nude mice bearing U87MG glioma xenografts; type: in vivo
[6] = 5 min p.i., U87MG glioma-bearing athymic nude mice

Row | SMILES | Time remained stable in the kit matrix postlabeling [2] | tissue uptake at 0.5 h ([3]; lungs, 0.1 MBq) [%ID/g] | tissue uptake at 1 h ([3]; lungs, 0.1 MBq) [%ID/g] | tissue uptake at 2 h ([3]; lungs, 0.1 MBq) [%ID/g] | tissue uptake at 0.5 h ([3]; muscle, 0.1 MBq) [%ID/g] | tissue uptake at 1 h ([3]; muscle, 0.1 MBq) [%ID/g] | tissue uptake at 2 h ([3]; muscle, 0.1 MBq) [%ID/g] | tissue uptake at 0.5 h ([3]; spleen, 0.1 MBq) [%ID/g] | tissue uptake at 1 h ([3]; spleen, 0.1 MBq) [%ID/g] | tissue uptake at 2 h ([3]; spleen, 0.1 MBq) [%ID/g] | tissue to tissue ratio at 0.5 h ([3]; tumor and blood, 0.1 MBq) | tissue to tissue ratio at 1 h ([3]; tumor and blood, 0.1 MBq) | tissue to tissue ratio at 2 h ([3]; tumor and blood, 0.1 MBq) | tissue to tissue ratio at 0.5 h ([3]; tumor and liver, 0.1 MBq) | tissue to tissue ratio at 1 h ([3]; tumor and liver, 0.1 MBq) | tissue to tissue ratio at 2 h ([3]; tumor and liver, 0.1 MBq) | tissue to tissue ratio at 0.5 h ([3]; tumor and lung) | tissue to tissue ratio at 1 h ([3]; tumor and lung) | tissue to tissue ratio at 2 h ([3]; tumor and lung) | tissue to tissue ratio at 0.5 h ([3]; tumor and muscle) | also measured
1 | N=C(N)NCCC[C@@H]1NC(=O)[C@H](CCCCNC(=O)CNC(=O)CNC(=O)CNC(=O)CC[C@H](NC(=O)CCOCCOCCOCCOCCNC(=O)c2ccc(NN)nc2)C(=O)NCC(=O)NCC(=O)NCC(=O)NCCCC[C@@H]2NC(=O)[C@@H](Cc3ccccc3)NC(=O)[C@H](CC(=O)O)NC(=O)CNC(=O)[C@H](CCCNC(=N)N)NC2=O)NC(=O)[C@@H](Cc2ccccc2)NC(=O)[C@H](CC(=O)O)NC(=O)CNC1=O [^99mTc-P6G-RGD2, [^99mTc(HYNIC-P6G-RGD2)(tricine)(TPPTS)], metal not drawn] | more than 6 h | 4.38 ± 0.55 | 3.83 ± 0.56 | 2.81 ± 0.36 | 1.75 ± 0.24 | 1.68 ± 0.33 | 0.83 ± 0.11 | 3.08 ± 0.88 | 2.68 ± 0.57 | 2.31 ± 0.27 | 14.1 ± 1.25 | 15.6 ± 2.79 | 41.8 ± 5.13 | 2.95 ± 0.33 | 2.86 ± 0.3 | 3.21 ± 0.53 | 2.07 ± 0.15 | 2.35 ± 0.24 | 2.71 ± 0.12 | 5.04 ± 0.68 | tissue uptake per volume at 1 h [1]: 3.5 %ID/mL; tissue to tissue ratio at 1 h ([3]; tumor and muscle): 5.09 ± 0.51; tissue to tissue ratio at 2 h ([3]; tumor and muscle): 9.42 ± 1.25; tissue uptake at 0.5 h ([3]; tumor, 0.1 MBq): 8.85 ± 0.67 %ID/g; tissue uptake at 1 h ([3]; tumor, 0.1 MBq): 8.17 ± 1.1 %ID/g; tissue uptake at 2 h ([3]; tumor, 0.1 MBq): 7.82 ± 0.76 %ID/g; Tumor uptake on the basis of SPECT quantification [4]: ~8.2 %ID/cm^3
2 | N=C(N)NCCC[C@@H]1NC(=O)[C@H](CCCCNC(=O)[C@H](CC(=O)O)NC(=O)[C@H](CC(=O)O)NC(=O)[C@H](CC(=O)O)NC(=O)CC[C@H](NC(=O)CCOCCOCCOCCOCCNC(=O)c2ccc(NN)nc2)C(=O)N[C@@H](CC(=O)O)C(=O)N[C@@H](CC(=O)O)C(=O)N[C@@H](CC(=O)O)C(=O)NCCCC[C@@H]2NC(=O)[C@@H](Cc3ccccc3)NC(=O)[C@H](CC(=O)O)NC(=O)CNC(=O)[C@H](CCCNC(=N)N)NC2=O)NC(=O)[C@@H](Cc2ccccc2)NC(=O)[C@H](CC(=O)O)NC(=O)CNC1=O [^99mTc-P6D-RGD2, [^99mTc(HYNIC-P6D-RGD2)(tricine)(TPPTS)], metal not drawn] | more than 6 h | 2.05 ± 0.28 | 1.85 ± 0.2 | 1.11 ± 0.42 | 1.79 ± 0.2 | 1.59 ± 0.25 | 0.79 ± 0.23 | 2.6 ± 0.37 | 2.58 ± 0.46 | 2.4 ± 0.37 | 2.5 ± 0.33 | 6.5 ± 0.58 | 6.98 ± 4.06 | 0.65 ± 0.15 | 0.87 ± 0.17 | 0.84 ± 0.18 | 1.19 ± 0.35 | 1.68 ± 0.1 | 2.41 ± 0.73 | 1.97 ± 0.53 | Initial blood radioactivity level, fold higher than ^99mTc-3P-RGD2 [5, 6]: ~3 ×; Initial blood radioactivity level, fold higher than ^99mTc-P6G-RGD2 [5, 6]: ~5 ×; Integrin αvβ3 specificity of tumor uptake (blocking experiment) ([5]; 60 min p.i., with/without coinjection of excess RGD2 (350 μg/mouse or 14 mg/kg)): integrin αvβ3-specific; tissue uptake at 1 h ([3]; blood, 14 mg/kg): 0.23 ± 0.01 %ID/g; tissue uptake at 1 h ([3]; brain, 14 mg/kg): 0.02 ± 0.01 %ID/g; tissue uptake at 1 h ([3]; eyes, 14 mg/kg): 0.23 ± 0.1 %ID/g; tissue uptake at 1 h ([3]; heart, 14 mg/kg): 0.2 ± 0.07 %ID/g; tissue uptake at 1 h ([3]; intestine, 14 mg/kg): 0.22 ± 0.11 %ID/g; tissue uptake at 1 h ([3]; kidneys, 14 mg/kg): 23.9 ± 3.61 %ID/g; tissue uptake at 1 h ([3]; liver, 14 mg/kg): 0.28 ± 0.04 %ID/g; tissue to tissue ratio at 1 h ([3]; tumor and lung, 14 mg/kg): 1.1 ± 0.13; tissue to tissue ratio at 1 h ([3]; tumor and muscle): 2 ± 0.36; tissue to tissue ratio at 2 h ([3]; tumor and muscle): 3.3 ± 1.24; tissue uptake at 0.5 h ([3]; tumor, 0.1 MBq): 2.85 ± 0.55 %ID/g; tissue uptake at 1 h ([3]; tumor, 0.1 MBq): 3.13 ± 0.47 %ID/g; tissue uptake at 2 h ([3]; tumor, 0.1 MBq): 2.45 ± 0.9 %ID/g
